# GASC1 inh – KDM4C (human) demethylase inhibition | actives 0.15% (n = 96,000) | inhibition, % at 12.5 µM | GST-KDM4C 2-372, H3K9me3 peptide, LANCE TR-FRET | Q9H3R0;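 active = mean replicate inhibition above about 25%, with at least 55% of replicates also reaching it, limit read from the data, passing the limit was not always enough; inconclusive = only one of those two conditions met; inactive = neither condition met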
# Target sequence (Q9H3R0 2-372 limits assumed): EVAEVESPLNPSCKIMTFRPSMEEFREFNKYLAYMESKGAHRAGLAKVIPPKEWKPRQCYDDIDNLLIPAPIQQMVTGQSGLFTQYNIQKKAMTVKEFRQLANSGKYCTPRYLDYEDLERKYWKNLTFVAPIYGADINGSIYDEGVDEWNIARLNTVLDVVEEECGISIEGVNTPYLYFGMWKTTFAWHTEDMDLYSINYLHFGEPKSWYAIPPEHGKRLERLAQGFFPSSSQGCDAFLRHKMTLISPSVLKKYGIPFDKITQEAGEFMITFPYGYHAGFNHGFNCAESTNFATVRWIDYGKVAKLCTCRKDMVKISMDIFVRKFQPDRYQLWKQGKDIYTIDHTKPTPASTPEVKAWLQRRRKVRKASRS
#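 Material: N-terminal GST-fused human GASC-1 (KDM4C) fragment, residues 2-372. Input: 10 nM enzyme. Incubation: enzyme reaction 30 min, then detection 60 min, both room temperature. Doses: one test concentration per compound. Read-out basis: inhibition from TR-FRET ratio decrease. Detection: LANCE TR-FRET, excitation 340 nm, emissions 618 and 671 nm.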
# T cruzi growth-1 – inhibitors of T. cruzi proliferation; T. cruzi beta-gal in NIH3T3, GalScreen luminescence, 90 h; inhibition, % at 8.34 µM; actives 5.9% (n = 77,000);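 active = mean inhibition above about 93%, with at least 55% of replicates each passing it, limit read from the data, passing the limit was not always enough; inconclusive = only one of those two conditions holds; inactive = neither condition holds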
# IDH1 R132H inh – IDH1 R132H (human) inhibition | O75874 | IDH1 R132H reductase, diaphorase/resazurin fluorescence, 60 min | inhibition, % at 10 µM | actives 0.18% (n = 70,000); in the data active = inhibition above about 34%; inconclusive = no clear call, values can overlap the other calls; inactive = below about 11%;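 note: 0% = DMSO and 100% = no enzyme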
# T cruzi growth-2 – blocks T. cruzi growth in NIH3T3 host cells; shares compounds with T cruzi growth-1; actives 72% (n = 5,600); inhibition, % at 8.35 µM; AID 651739; T. cruzi beta-gal in NIH3T3, GalScreen luminescence, 90 h;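 active = mean replicate inhibition above about 95% and at least 55% of replicates individually reaching it, limit read from the data; inconclusive = only one of the two criteria is met; inactive = neither criterion is met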
# T cruzi growth-3 – blocks T. cruzi growth in NIH3T3 host cells; shares compounds with T cruzi growth-1; T. cruzi beta-gal in NIH3T3, GalScreen luminescence, 90 h; inhibition, % at 2.09 µM; actives 21% (n = 5,600); AID 651740;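 active = mean inhibition above about 95%, with at least 55% of replicates also reaching it, limit read from the data; inconclusive = meets just one of the two conditions; inactive = meets neither condition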;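 note: plate controls were neutral control median for no effect and positive control median for full effect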
# 3T3 cytotox – NIH/3T3 (mouse) viability loss. actives 14% (n = 5,600). cytotoxicity (signal decrease), % at 8.35 µM. shares compounds with T cruzi growth-1. NIH/3T3 viability, CellTiter-Glo ATP luminescence, 90 h;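 active = mean signal decrease across replicates above about 35% based on untreated-well scatter, with enough replicates individually passing, limit read from the data; inconclusive = no rule stated though some were filed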;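 note: 0% = median of neutral control wells and 100% = median of positive control wells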
# 3T3 cytotox 2 – kills mouse NIH/3T3 fibroblasts | NIH/3T3 viability, CellTiter-Glo ATP luminescence, 90 h | actives 56% (n = 5,600) | inhibition, % at 24.9 µM | shares compounds with T cruzi growth-1;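 active = mean loss of cell viability signal at or above a set limit, and enough replicates individually reaching it; inconclusive = meets only the mean limit or only the replicate share; inactive = meets neither condition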;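 note: 0% = median of neutral control wells and 100% = median of positive control wells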
# Numbers without * were called inactive; ? = inconclusive; nt = no result shown. Only a selection was taken, and hits are over-represented in it overall.
SMILES,GASC1 inh,T cruzi growth-1,IDH1 R132H inh,T cruzi growth-2,T cruzi growth-3,3T3 cytotox,3T3 cytotox 2
C[C@H]1CN([C@@H](C)CO)S(=O)(=O)c2ccc(-c3ccncc3)cc2O[C@H]1CN(C)C(=O)Nc1ccc(F)cc1,0,92,1,nt,nt,nt,nt
Cn1nnnc1SCC(=O)Nc1ncccn1,nt,nt,0,nt,nt,nt,nt
C[C@@H]1CN([C@@H](C)CO)S(=O)(=O)c2ccc(C#CCN(C)C)cc2O[C@@H]1CN(C)C(=O)C1CCCCC1,3,nt,3,nt,nt,nt,nt
COCC(=O)N1[C@H](C#N)[C@H](c2ccc(C#Cc3ccccc3F)cc2)[C@H]1CO,0,106*,nt,99*,20,-17,?
C[C@H](CO)N1C[C@H](C)[C@@H](CN(C)C(=O)Nc2ccccc2F)Oc2cc(-c3cccc(C#N)c3)ccc2S1(=O)=O,0,?,nt,103*,51,41*,69*
COc1ccc(S(=O)(=O)n2cc(-c3ccc(F)cc3)c(N)n2)c(OC)c1,nt,nt,0,nt,nt,nt,nt
CS(=O)(=O)N(CC(=O)Nc1cccc(C(F)(F)F)c1)Cc1ccccc1,nt,nt,1,nt,nt,nt,nt
C[C@@H]1CCCCO[C@H](CN(C)S(=O)(=O)c2ccc(F)cc2)[C@@H](C)CN([C@H](C)CO)C(=O)c2cc(NC(=O)Nc3ccc(F)cc3)ccc2O1,-1,49,-1,nt,nt,nt,nt
COc1cccc(-c2ccc([C@H]3[C@H]4CN(Cc5cncnc5)CCCCN4[C@H]3CO)cc2)c1,0,40,nt,nt,nt,nt,nt
CN(C)CC#Cc1ccc([C@H]2[C@H](CO)N3CCCCN(C(=O)NC4CCCC4)C[C@@H]23)cc1,4,32,nt,nt,nt,nt,nt
CC=Cc1ccc2n(c1=O)C[C@H]1[C@H](CO)[C@@H](C(=O)NCCCN(C)C)[C@@H]2N1C(=O)c1ccccc1 (mixture of isomers),4,nt,nt,nt,nt,nt,nt
COc1cc(NC(=O)CSc2nc(C)cc(=O)[nH]2)c(OC)cc1Cl,nt,nt,0,nt,nt,nt,nt
CS(=O)(=O)Nc1ccc2c(c1)[C@@H]1C[C@@H](CC(=O)NCc3ccncc3)O[C@H](CO)[C@@H]1O2,0,117*,-1,-7,-18,8,4
C=C(C)[C@@H]1CC=C(/C=N/NC(=O)c2ccccc2O)CC1,nt,nt,0,nt,nt,nt,nt
C[C@H](CO)N1C[C@H](C)[C@H](CN(C)C(=O)c2ccccc2F)Oc2ncc(C#Cc3ccccc3)cc2C1=O,1,-19,nt,nt,nt,nt,nt
C[C@@H]1CCCCO[C@H](CN(C)Cc2ccc(Cl)c(Cl)c2)[C@@H](C)CN([C@@H](C)CO)C(=O)c2cc(NC(=O)Nc3ccc4c(c3)OCO4)ccc2O1,-5,65,nt,nt,nt,nt,nt
Cc1nnc(SCC(=O)Nc2ccc([N+](=O)[O-])cc2O)s1,nt,nt,0,nt,nt,nt,nt
Cc1oc(-c2ccc(Cl)cc2)cc1COC(=O)Nc1ccccc1,nt,nt,0,nt,nt,nt,nt
C[C@H](CO)N1C[C@H](C)[C@H](CN(C)C(=O)Nc2cccc3ccccc23)Oc2ncc(-c3ccc(F)cc3)cc2C1=O,3,79,2,nt,nt,nt,nt
C=CCNC(=O)[C@H]1[C@@H]2C(=O)O[C@@H](c3ccccc3)[C@@H](c3ccccc3)N2[C@@H](c2ccc(O)cc2)[C@]12C(=O)Nc1ccccc12,nt,nt,0,nt,nt,nt,nt
C[C@@H]1CN([C@H](C)CO)C(=O)Cc2cc(NC(=O)Cc3cn(C)c4ccccc34)ccc2O[C@H]1CN(C)Cc1ccc(C(=O)Nc2ccccc2N)cc1,-1,?,-1,91,37,5,15
COCC(=O)N1[C@H](C#N)[C@H](c2ccc(C#Cc3ccccc3F)cc2)[C@@H]1CO,0,102*,nt,103*,90,-3,?
COc1ccc(NC(=O)Nc2ccc3c(c2)C(=O)N([C@H](C)CO)C[C@@H](C)[C@@H](CN(C)S(=O)(=O)c2ccc(F)cc2)OCCCC[C@H](C)O3)cc1,0,4,-2,nt,nt,nt,nt
CN(C)CC#Cc1ccc([C@H]2[C@@H](CO)N3CCCCN(C(=O)Nc4ccc(F)cc4)C[C@H]23)cc1,2,53,nt,nt,nt,nt,nt
C[C@@H]1CN([C@@H](C)CO)C(=O)c2cc(NS(=O)(=O)c3ccccc3)ccc2O[C@@H](C)CCCCO[C@H]1CN(C)S(=O)(=O)c1ccc(F)cc1,-1,57,1,nt,nt,nt,nt
SMILES,GASC1 inh,T cruzi growth-1,IDH1 R132H inh,T cruzi growth-2,T cruzi growth-3,3T3 cytotox,3T3 cytotox 2
COC(=O)c1ccc(NC(=O)CN2CCC(C(N)=O)(N3CCCCC3)CC2)cc1,nt,nt,0,nt,nt,nt,nt
C[C@@H]1CN([C@@H](C)CO)C(=O)c2cccc(NC(=O)c3ccncc3)c2O[C@H]1CN(C)Cc1ccc(C(=O)O)cc1,-1,nt,nt,nt,nt,nt,nt
COCC(=O)N1CCCCN2[C@@H](CO)[C@@H](c3ccc(C#Cc4cccnc4)cc3)[C@@H]2C1,1,30,nt,nt,nt,nt,nt
C[C@@H]1CN([C@H](C)CO)C(=O)c2cc(NC(=O)Nc3ccc(C(F)(F)F)cc3)ccc2O[C@@H]1CN(C)S(=O)(=O)c1cccs1,-2,?,0,108*,19,23,40*
COc1cc(/C(C)=C/C(C)(O)C(C)O)oc(=O)c1C (configuration not stated),nt,nt,0,nt,nt,nt,nt
Cc1ccc(S(=O)(=O)N(C)C[C@@H]2OCCCC[C@@H](C)Oc3ccc(NC(=O)Cc4ccccc4)cc3C(=O)N([C@@H](C)CO)C[C@H]2C)cc1,1,64,0,nt,nt,nt,nt
C[C@H](CO)N1C[C@H](C)[C@@H](CN(C)S(=O)(=O)c2ccc(F)cc2)Oc2ncc(/C=C/c3ccccc3)cc2C1=O,-3,85*,nt,103*,49,-1,-1
O=C(CCCCCC(=O)Nc1ccccc1O)N=NC=C1C=CN(O)C=C1,nt,nt,0,nt,nt,nt,nt
COc1ccc(N2C(=O)CC(SCC(=O)Nc3c(C)cccc3C)C2=O)cc1 (configuration not stated),nt,nt,0,nt,nt,nt,nt
CCC(=O)N1CCCCN2[C@H](CO)[C@@H](c3ccc(C#Cc4ccccc4F)cc3)[C@@H]2C1,-2,?,nt,101*,53,21,104*
CCN(C[C@@H]1N[C@@H](CO)[C@H]1c1ccc(-c2ccc(F)cc2)cc1)C(=O)CN(C)C,0,109*,nt,100*,89,?,104*
CC(C)C#Cc1ccc2c(c1)O[C@H](CN(C)C(=O)c1cccc(F)c1)[C@@H](C)CN([C@@H](C)CO)S2(=O)=O,-2,101*,0,103*,52,13,34*
CCn1c(SCC(=O)c2ccc(Br)cc2)nnc1-c1ccco1,nt,nt,1,nt,nt,nt,nt
CCCNC(=O)N1[C@H](CN(C)C(C)=O)[C@H](c2ccc(C3=CCCC3)cc2)[C@@H]1CO,3,?,nt,-4,0,2,3
O=C(C[C@@H]1C[C@H]2c3cc(NC(=O)Nc4ccc(C(F)(F)F)cc4)ccc3O[C@H]2[C@@H](CO)O1)NCc1ccc(Cl)cc1,0,?,0,100*,18,0,4
COc1cccn(Cc2nnc(SCC(=O)c3ccccc3)o2)c1=O,nt,nt,-2,nt,nt,nt,nt
CC(C)CC#Cc1ccc([C@@H]2[C@H](CO)N3CCCCN(C(=O)c4ccc5c(c4)OCO5)C[C@@H]23)cc1,1,106*,nt,104*,64,31,105*
O=C(Nc1ccccc1)N1CCCCN2[C@@H](CO)[C@@H](c3ccc(C#Cc4ccccc4)cc3)[C@@H]2C1,-5,68,nt,nt,nt,nt,nt
C[C@@H]1CN([C@@H](C)CO)S(=O)(=O)c2ccc(C#CCN(C)C)cc2O[C@H]1CN(C)Cc1ccccn1,3,?,4,nt,nt,nt,nt
CC(C)CC#Cc1ccc2c(c1)O[C@@H](CN(C)C(=O)c1cccc(F)c1)[C@@H](C)CN([C@H](C)CO)S2(=O)=O,-1,120*,1,99*,92,23,106*
C[C@@H]1CCCCO[C@@H](CN(C)CC2CCCCC2)[C@H](C)CN([C@H](C)CO)C(=O)c2cc(NC(=O)Nc3ccc(C(F)(F)F)cc3)ccc2O1,-2,?,-1,106*,116*,118*,105*
Cc1ccc(S(=O)(=O)Nc2ccc3c(c2)C(=O)N([C@H](C)CO)C[C@H](C)[C@H](CN(C)S(=O)(=O)c2c(C)noc2C)OCCCC[C@@H](C)O3)cc1,0,23,nt,nt,nt,nt,nt
C[C@H](CO)N1C[C@H](C)[C@H](CN(C)C(=O)Cc2ccccc2)Oc2cc(C#Cc3ccccc3F)ccc2S1(=O)=O,2,127*,-1,95*,74,21,?
COc1cc2c(Cc3ccc(OC)c(OC)c3)nccc2cc1O,nt,nt,-1,nt,nt,nt,nt
